pIC50: −log10 of the molar value.
Assays:
[1] = target: T1, Glutamate NMDA receptor (Rattus norvegicus) (UniProt P35439+Q00959+Q00960+Q00961+Q62645+Q8VHN2+Q9R1M7); assay: (§1) Inhibition of NMDA receptor binding affinity in rat brain synaptosomal membrane using [3H]glutamate as radioligand; format: cell membranes; settings: concentration not given here
Procedure, shortened: (§2)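 Displacement of radioligand ([3H]glutamate, [3H]glycine or [3H]CGP 39653) from rat cortex synaptosomal membranes. IC50 values are means of at least two experiments, each run in triplicate.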

[2] = target: T1, Glutamate NMDA receptor (Rattus norvegicus); assay: (§3) Inhibition of NMDA receptor binding affinity in rat brain synaptosomal membrane using [3H]glycine as radioligand; format: cell membranes; settings: concentration not given here; procedure, shortened: as §2
[3] = target: T1, Glutamate NMDA receptor (Rattus norvegicus); assay: (§4) Inhibition of receptor binding affinity in rat brain synaptosomal membrane was determined by [3H]-CGP- 39653 as radioligand; format: cell membranes; settings: concentration not given here; procedure, shortened: as §2
Mus musculus [4] = assay: Maximal electroshock (MES) results in mice by iv administration of 10 mg/kg expressed as number of animals ataxia by total 5 animals tested after 15 min was reported; format: functional
Procedure, shortened: (§5)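 Adult male CF-1 mice (18–24 g) dosed iv, mg/kg. At 15 min, 1 h and 2 h after dosing, a 60 Hz sinusoidal current (50 mA base to peak, 0.2 s) is applied through corneal electrodes smeared with electrolyte jelly. Protection means no tonic hindlimb extension. Ataxia is scored by inverted screen. Data are expressed as animals affected per animals tested, 5 per group.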

Mus musculus [5] = assay: Maximal electroshock (MES) results in mice by iv administration of 10 mg/kg expressed as number of animals ataxia by total 5 animals tested after 1 hr was reported; format: functional; procedure, shortened: as §5
Mus musculus [6] = assay: Maximal electroshock (MES) results in mice by iv administration of 10 mg/kg expressed as number of animals ataxia by total 5 animals tested after 2 hr was reported; format: functional; procedure, shortened: as §5
Mus musculus [7] = assay: Maximal electroshock (MES) results in mice by iv administration of 10 mg/kg expressed as number of animals protected by total 5 animals tested after 15 min was reported; format: functional; procedure, shortened: as §5
Mus musculus [8] = assay: Maximal electroshock (MES) results in mice by iv administration of 10 mg/kg expressed as number of animals protected by total 5 animals tested after 1 hr was reported; format: functional; procedure, shortened: as §5
Mus musculus [9] = assay: Maximal electroshock (MES) results in mice by iv administration of 10 mg/kg expressed as number of animals protected by total 5 animals tested after 2 hr was reported; format: functional; procedure, shortened: as §5
Glutamate NMDA receptor [10] = assay: as §1; format: cell membranes; procedure, shortened: as §2
Glutamate NMDA receptor [11] = assay: as §3; format: cell membranes; procedure, shortened: as §2
Glutamate NMDA receptor [12] = assay: as §4; format: cell membranes; procedure, shortened: as §2
Mus musculus [13] = assay: Maximal electroshock (MES) results in mice by iv administration of 10 mg/kg expressed as number of animals with ataxia total 5 animals tested after 2 hr was reported; format: functional; procedure, shortened: as §5
Mus musculus [14] = assay: Maximal electroshock (MES) results in mice by iv administration of 3 mg/kg expressed as number of animals with ataxia by total 5 animals tested after 15 min was reported; format: functional; procedure, shortened: as §5
Mus musculus [15] = assay: Maximal electroshock (MES) results in mice by iv administration of 3 mg/kg expressed as number of animals with ataxia by total 5 animals tested after 1 hr was reported; format: functional; procedure, shortened: as §5
Mus musculus [16] = assay: Maximal electroshock (MES) results in mice by iv administration of 3 mg/kg expressed as number of animals with ataxia total 5 animals tested after 2 hr was reported; format: functional; procedure, shortened: as §5
Mus musculus [17] = assay: Maximal electroshock (MES) results in mice by iv administration of 10 mg/kg expressed as number of animals with ataxia total 5 animals tested after 15 min was reported; format: functional; procedure, shortened: as §5
Mus musculus [18] = assay: Maximal electroshock (MES) results in mice by iv administration of 10 mg/kg expressed as number of animals with ataxia total 5 animals tested after 1 hr was reported; format: functional; procedure, shortened: as §5
Mus musculus [19] = assay: Maximal electroshock (MES) results in mice by iv administration of 3 mg/kg expressed as number of animals protected by total 5 animals tested after 15 min was reported; format: functional; procedure, shortened: as §5
Mus musculus [20] = assay: Maximal electroshock (MES) results in mice by iv administration of 3 mg/kg expressed as number of animals protected by total 5 animals tested after 1 hr was reported; format: functional; procedure, shortened: as §5
Mus musculus [21] = assay: Maximal electroshock (MES) results in mice by iv administration of 3 mg/kg expressed as number of animals protected by total 5 animals tested after 2 hr was reported; format: functional; procedure, shortened: as §5
Glutamate NMDA receptor [22] = assay: Inhibition of receptor binding affinity in […] measured using LDH release
Procedure, shortened: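 Neuronal cell-culture excitotoxicity assay. Cell death is induced by a 5 min application of 100 μM NMDA and read out as lactate dehydrogenase release. The value is the compound concentration needed to prevent cell death.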

Mus musculus [23] = assay: Maximal electroshock (MES) results in mice by iv administration of 0.3 mg/kg expressed as number of animals ataxia by number of animals tested after 1 hr was reported; format: functional; procedure, shortened: as §5
Mus musculus [24] = assay: Maximal electroshock (MES) results in mice by iv administration of 0.3 mg/kg expressed as number of animals ataxia by total 5 animals tested after 15 min was reported; format: functional; procedure, shortened: as §5
Mus musculus [25] = assay: Maximal electroshock (MES) results in mice by iv administration of 0.3 mg/kg expressed as number of animals ataxia by total 5 animals tested after 2 hr was reported; format: functional; procedure, shortened: as §5
Mus musculus [26] = assay: Maximal electroshock (MES) results in mice by iv administration of 1 mg/kg expressed as number of animals ataxia by total 5 animals tested after 15 min was reported; format: functional; procedure, shortened: as §5
Mus musculus [27] = assay: Maximal electroshock (MES) results in mice by iv administration of 1 mg/kg expressed as number of animals ataxia by total 5 animals tested after 1 hr was reported; format: functional; procedure, shortened: as §5
Mus musculus [28] = assay: Maximal electroshock (MES) results in mice by iv administration of 1 mg/kg expressed as number of animals ataxia by total 5 animals tested after 2 hr was reported; format: functional; procedure, shortened: as §5
Mus musculus [29] = assay: Maximal electroshock (MES) results in mice by iv administration of 0.3 mg/kg expressed as number of animals protected by total 5 animals tested after 15 min was reported; format: functional; procedure, shortened: as §5
Mus musculus [30] = assay: Maximal electroshock (MES) results in mice by iv administration of 0.3 mg/kg expressed as number of animals protected by total 5 animals tested after 1 hr was reported; format: functional; procedure, shortened: as §5
Mus musculus [31] = assay: Maximal electroshock (MES) results in mice by iv administration of 0.3 mg/kg expressed as number of animals protected by total 5 animals tested after 2 hr was reported; format: functional; procedure, shortened: as §5
Mus musculus [32] = assay: Maximal electroshock (MES) results in mice by iv administration of 1 mg/kg expressed as number of animals protected by total 5 animals tested after 15 min was reported; format: functional; procedure, shortened: as §5
Mus musculus [33] = assay: Maximal electroshock (MES) results in mice by iv administration of 1 mg/kg expressed as number of animals protected by total 5 animals tested after 1 hr was reported; format: functional; procedure, shortened: as §5
Mus musculus [34] = assay: Maximal electroshock (MES) results in mice by iv administration of 1 mg/kg expressed as number of animals protected by total 5 animals tested after 2 hr was reported; format: functional; procedure, shortened: as §5
Mus musculus [35] = assay: Maximal electroshock (MES) results in mice by iv administration of 30 mg/kg expressed as number of animals ataxia by total 5 animals tested after 15 min was reported; format: functional; procedure, shortened: as §5
Mus musculus [36] = assay: Maximal electroshock (MES) results in mice by iv administration of 30 mg/kg expressed as number of animals ataxia by total 5 animals tested after 1 hr was reported; format: functional; procedure, shortened: as §5
Mus musculus [37] = assay: Maximal electroshock (MES) results in mice by iv administration of 30 mg/kg expressed as number of animals ataxia by total 5 animals tested after 2 hr was reported; format: functional; procedure, shortened: as §5
Mus musculus [38] = assay: Maximal electroshock (MES) results in mice by iv administration of 10 mg/kg expressed as number of animals ataxia by number of animals tested after 15 min was reported; format: functional; procedure, shortened: as §5
Mus musculus [39] = assay: Maximal electroshock (MES) results in mice by iv administration of 10 mg/kg expressed as number of animals ataxia by number of animals tested after 1 hr was reported; format: functional; procedure, shortened: as §5
Mus musculus [40] = assay: Maximal electroshock (MES) results in mice by iv administration of 10 mg/kg expressed as number of animals protected by number of animals tested after 15 min was reported; format: functional; procedure, shortened: as §5
Mus musculus [41] = assay: Maximal electroshock (MES) results in mice by iv administration of 10 mg/kg expressed as number of animals protected by number of animals tested after 1 hr was reported; format: functional; procedure, shortened: as §5
Mus musculus [42] = assay: Maximal electroshock (MES) results in mice by iv administration of 30 mg/kg expressed as number of animals protected by total 5 animals tested after 15 min was reported; format: functional; procedure, shortened: as §5
Mus musculus [43] = assay: Maximal electroshock (MES) results in mice by iv administration of 30 mg/kg expressed as number of animals protected by total 5 animals tested after 1 hr was reported; format: functional; procedure, shortened: as §5
Mus musculus [44] = assay: Maximal electroshock (MES) results in mice by iv administration of 30 mg/kg expressed as number of animals protected by total 5 animals tested after 2 hr was reported; format: functional; procedure, shortened: as §5

## N[C@H](Cc1cccc(-c2ccccc2)c1)C(=O)O
[1]
  inhibition: 90%
[2]
  inhibition: 81%
[3]
  inhibition: 100%

## N[C@H](Cc1cc(CP(=O)(O)O)cc(-c2ccccc2)c1)C(=O)O
Mus musculus [4]
  Ataxia: 0
Mus musculus [5]
  Ataxia: 0
Mus musculus [6]
  Ataxia: 0
Mus musculus [7]
  Protected: 0
Mus musculus [8]
  Protected: 0
Mus musculus [9]
  Protected: 0
Glutamate NMDA receptor [10]
  pIC50: 4.87
Glutamate NMDA receptor [11]
  pIC50: < 3.70
Glutamate NMDA receptor [12]
  pIC50: 5.28

## N[C@@H](Cc1cc(CP(=O)(O)O)cc(-c2ccccc2)c1)C(=O)O
Mus musculus [13]
  Ataxia: 0
Mus musculus [14]
  Ataxia: 0
Mus musculus [15]
  Ataxia: 0
Mus musculus [16]
  Ataxia: 0
Mus musculus [17]
  Ataxia: 0
Mus musculus [18]
  Ataxia: 1
Mus musculus [7]
  Protected: 5
Mus musculus [8]
  Protected: 4
Mus musculus [9]
  Protected: 3
Mus musculus [19]
  Protected: 1
Mus musculus [20]
  Protected: 0
Mus musculus [21]
  Protected: 1
Glutamate NMDA receptor [22]
  pIC50: 6.00
Glutamate NMDA receptor [10]
  pIC50: 6.89
Glutamate NMDA receptor [11]
  pIC50: 3.65
Glutamate NMDA receptor [12]
  pIC50: 7.06

## N[C@@H](Cc1cc(CP(=O)(O)O)cc(-c2ccc3ccccc3c2)c1)C(=O)O
Mus musculus [23]
  Ataxia: 0
Mus musculus [24]
  Ataxia: 0
Mus musculus [25]
  Ataxia: 0
Mus musculus [26]
  Ataxia: 0
Mus musculus [27]
  Ataxia: 1
Mus musculus [28]
  Ataxia: 0
Mus musculus [29]
  Protected: 1
Mus musculus [30]
  Protected: 0
Mus musculus [31]
  Protected: 2
Mus musculus [32]
  Protected: 1
Mus musculus [33]
  Protected: 5
Mus musculus [34]
  Protected: 5
Glutamate NMDA receptor [10]
  pIC50: 7.85
Glutamate NMDA receptor [12]
  pIC50: 7.92

## N[C@H](Cc1cc(CP(=O)(O)O)cc(-c2cccc3ccccc23)c1)C(=O)O
Mus musculus [35]
  Ataxia: 1
Mus musculus [36]
  Ataxia: 0
Mus musculus [37]
  Ataxia: 0
Mus musculus [38]
  Ataxia: 0
Mus musculus [39]
  Ataxia: 0
Mus musculus [6]
  Ataxia: 0
Mus musculus [40]
  Protected: 0
Mus musculus [41]
  Protected: 0
Mus musculus [9]
  Protected: 1
Mus musculus [42]
  Protected: 3
Mus musculus [43]
  Protected: 3
Mus musculus [44]
  Protected: 5
Glutamate NMDA receptor [10]
  pIC50: 6.49
Glutamate NMDA receptor [12]
  pIC50: 6.60

Reference: ChEMBL document CHEMBL1128383, “Potent, orally active, competitive N-methyl-D-aspartate (NMDA) receptor antagonists are substrates for a neutral amino acid uptake system in Chinese hamster ovary cells” (J Med Chem, 1995)
